p97 ATPase inh = human p97 ATPase inhibition; P55072; recombinant p97 ATPase, Kinase-Glo ATP luminescence, 3 h; inhibition, % at 8 µM; 220,000 tested, 0.42% active; in the data active = inhibition above about 15%;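 also: 0% = DMSO vehicle and 100% = wells lacking enzyme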
Target sequence (P55072 whole entry, looked up): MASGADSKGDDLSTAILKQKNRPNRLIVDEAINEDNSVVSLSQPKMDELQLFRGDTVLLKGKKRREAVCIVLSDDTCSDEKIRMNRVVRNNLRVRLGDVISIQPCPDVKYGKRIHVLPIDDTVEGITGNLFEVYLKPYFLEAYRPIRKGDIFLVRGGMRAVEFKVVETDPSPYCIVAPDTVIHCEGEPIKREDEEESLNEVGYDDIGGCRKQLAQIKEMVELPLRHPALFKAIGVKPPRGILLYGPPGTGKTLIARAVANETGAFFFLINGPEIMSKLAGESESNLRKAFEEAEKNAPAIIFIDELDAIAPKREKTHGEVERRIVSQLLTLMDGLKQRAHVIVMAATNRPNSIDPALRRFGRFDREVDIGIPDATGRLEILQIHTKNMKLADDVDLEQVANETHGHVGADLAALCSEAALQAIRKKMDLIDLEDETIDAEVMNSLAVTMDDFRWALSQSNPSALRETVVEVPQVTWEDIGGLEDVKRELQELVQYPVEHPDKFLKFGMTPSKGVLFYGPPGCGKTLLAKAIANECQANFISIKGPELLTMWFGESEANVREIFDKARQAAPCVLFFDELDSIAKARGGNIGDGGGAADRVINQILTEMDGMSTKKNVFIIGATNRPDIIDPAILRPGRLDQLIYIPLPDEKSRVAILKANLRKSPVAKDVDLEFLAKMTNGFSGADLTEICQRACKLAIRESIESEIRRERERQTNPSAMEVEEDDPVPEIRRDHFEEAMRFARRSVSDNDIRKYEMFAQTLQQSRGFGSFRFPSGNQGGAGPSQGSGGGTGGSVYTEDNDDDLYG
RBBP9 inhibitor = blocks human serine hydrolase RBBP9 | O75884 | recombinant RBBP9, FP-Rh probe fluorescence polarization | inhibition, % at 7.94 µM | 220,000 tested, 0.2% active | AID 1515;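 active = inhibition above the campaign mean of all tested compounds plus 3 SD, cut at about 14% in these data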;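 also: plate controls were DMSO wells with RBBP9 for no effect and wells lacking RBBP9 protein for full effect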
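System: RBBP9 protein / Quantity: 2.5 µM RBBP9 dispensing solution, before mixing / Also added: Serine-hydrolase probe FP-Rh, 375 nM pre-mixing / Dosing: 7.94 µM single dose, 0.794% DMSO / Timing: enzyme-compound preincubation 30 min, then probe labeling 45 min, 25 °C / Signal: FP readout at 525/598 nm / Controls: DMSO-treated enzyme wells and wells lacking RBBP9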
PKD1 kinase inh = PKD1 (human) kinase inhibition; inhibition, % (no concentration beside the values); 200,000 tested, 0.056% active; PKD1 kinase fluorescence polarization assay; AID 797; Q15139; in the data active = inhibition above about 50%
Wee1 degr inh = inhibitors of human Wee1 degradation; 220,000 tested, 1.2% active; HeLa Luc-Wee1K328M stability, luciferase luminescence; 100% = proteasome inhibitor MG132 effect; AID 1321; reporter increase, % at 5 µM; P30291;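 active = activation above the mean of all tested compounds plus 3 SD, set per screening run, cut at about 8.8% in these data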;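 also: cells exposed to compound for 20 h before luminescence read; 0% = DMSO alone and 100% = MG132 at 30 µM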
Redox H2O2 prof = compounds producing H2O2 with reducing agent – biochemical, NIH compound library profiling, artefact control for MLSCN library redox annotation, primary screen | AID 878 | DTT-dependent redox cycling H2O2, phenol red/HRP absorbance; 100% = 100 µM peroxide control, 0% = buffer | activation, % at 10 µM | 200,000 tested, 0.03% active;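 active = activation of at least 50% relative to the plate's high and low controls in the primary single-dose screen; inactive = activation below 50%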;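 also: compound incubated with DTT at 0.8 mM final as the reducing agent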
Arbovirus inh = arbovirus infection inhibition | 200,000 tested, 0.37% active | arbovirus infection cell-based antiviral screen | inhibition, % at 10 µM; in the data active = inhibition above about 30%
Wee1 stab conf = human Wee1 degradation inhibition, confirmation; shares compounds with Wee1 degr inh; HeLa Luc-Wee1K328M degradation, luminescence; vehicle 0%, proteasome-blocked wells 100%; activation, % at 5 µM; 1,100 tested, 4% active; AID 1410; in the data active = activation above about 8.9%
* = called active by the depositor; / = no result shown. This is a sample that favours compounds with a hit; in the whole collection about 2.2% have one here.

SMILES	p97 ATPase inh	RBBP9 inhibitor	PKD1 kinase inh	Wee1 degr inh	Redox H2O2 prof	Arbovirus inh	Wee1 stab conf
COc1ccc(-c2cc(=O)oc3cc(OCC(C)=O)ccc23)cc1	2	-5	-14	17*	0	-6	1
O=[N+]([O-])c1ccc([N+](=O)[O-])c(Nc2ccc(N3CCOCC3)cc2)c1	-3	-7	-10	2	0	1	/
CC(C)c1ccccc1NS(=O)(=O)N(C)C	-1	0	-6	1	0	1	/
O=C1NCCN(C(=O)CCc2nnc(-c3ccsc3)o2)C1c1ccc(F)cc1 (stereo unspecified)	1	-3	7	-1	-1	3	/
Cc1cc(C)n(CCOc2ccc(Cl)cc2Cl)n1	-2	-4	9	11*	0	0	-2
Cc1cccc(-n2cc(-c3ccccc3)c3c(NN4CCOCC4)ncnc32)c1	-2	-6	10	24*	0	-17	1
CCC(C)NC(=O)Cn1cnc2sc(C)c(S(=O)(=O)N3CCN(c4ncccn4)CC3)c2c1=O (stereo unspecified)	7	-1	1	16*	0	4	1
CCS(=O)(=O)c1ccc(C(=O)NC2CC2)c(Cl)c1Cl	2	-6	-6	11*	-1	-2	2
Cc1ccc2nc(-c3ccc(NC(=O)COC(=O)c4cncc(Br)c4)cc3)sc2c1	8	-7	-12	15*	0	11	-3
Cc1ccc(CN2CCN(Cc3cccn3-c3nccs3)CC2CCO)cc1 (stereo unspecified)	0	-5	-1	13*	0	7	-1
CS(=O)(=O)CCC(C(=O)OCc1ccc(Cl)cc1)N1C(=O)c2ccccc2C1=O (stereo unspecified)	3	-4	-3	-1	0	2	/
Cc1ccc(NC(=O)CSc2nnc(-c3cccs3)o2)cc1S(=O)(=O)N(C)C	0	-5	0	21*	-1	-1	2
Cn1c(O)c(C2=c3ccccc3=NC2=O)sc1=Nc1ccc(Cl)cc1	4	8	5	13*	1	-24	3
CCCn1c(SCC(=O)c2cc(C)c(C)cc2C)n[nH]c1=O	2	-7	0	1	0	4	/
Cc1ccc2c3c(c(SCC(=O)Nc4nonc4C)nc2c1)CCCC3	2	-7	5	13*	1	-11	2
O=C(NCCc1ccccc1)Nc1cccc(Cl)c1	3	-6	-4	-3	0	5	/
COc1ccc(N2C(=O)C(CC(=O)Nc3ccccc3)N(CCc3ccc(OC)c(OC)c3)C2=O)cc1 (stereo unspecified)	4	-4	-4	1	0	6	/
Cc1ccc(C(C(=O)NCc2ccco2)N(C(=O)CNC(=O)c2cccs2)c2c(C)cc(C)cc2C)cc1 (stereo unspecified)	3	-6	2	11*	0	-26	0
O=C(Nc1ccccn1)c1csc2c1CCCC2	-2	-3	-10	18*	0	-4	5
O=C1CCCN1CCC12CC3CC(CC(C3)C1)C2	5	3	11	12*	1	4	2
Cc1ccc2nc3c(cc(C(=O)NCCCn4ccnc4)n3C)c(=O)n2c1	4	-4	-6	23*	0	-2	2
CN1/C(=C\C(=O)c2cccnc2)Sc2ccccc21	-5	-2	-6	13*	-1	-3	5
Cc1cc(NC(=O)Cn2nc([N+](=O)[O-])c(Br)c2C)no1	4	-6	0	-1	-1	1	/
O=C(OCC(=O)c1c[nH]c2ccccc12)c1cc(Br)ccc1O	3	-5	-8	-2	0	0	/
Cc1ccc(-c2ccc(OCC(=O)N3CCOCC3)cc2)cc1	-4	2	-2	2	2	7	/
SMILES	p97 ATPase inh	RBBP9 inhibitor	PKD1 kinase inh	Wee1 degr inh	Redox H2O2 prof	Arbovirus inh	Wee1 stab conf
O=C(Nc1ccc(-c2nc3ccc(NC(=O)c4cccs4)cc3[nH]2)cc1)c1cccs1	2	-8	12	2	2	-18	/
C=CCc1cccc2cc(C(=O)NC3CCCCC3)c(=O)oc12	2	2	-7	17*	-1	3	-1
CC1=C(C(=O)Nc2ccccc2)C(c2cccnc2)n2ncnc2N1 (stereo unspecified)	-9	-17	0	2	1	6	/
CC(C)CCNC(=S)Nc1ccc2nc3n(c(=O)c2c1)CCCCC3	3	-7	-8	11*	0	-4	1
CCOC(=O)c1cnc(SCC#N)nc1N	5	-6	/	13*	/	/	-2
COc1ccccc1OCC(=O)O	6	4	-10	-1	1	5	/
Cc1ccc(C(C(=O)NC(C)(C)C)N(Cc2ccco2)C(=O)CCC(=O)Nc2nccs2)cc1 (stereo unspecified)	0	-3	-5	0	0	/	/
O=C1OC(c2cccs2)=N/C1=C/c1ccc(-c2cccc(C(=O)O)c2)o1	1	-8	-2	3	-2	13	/
COc1ccc(-c2cc(=O)[nH][nH]2)cc1	-3	-8	-3	-1	0	-1	/
CC(=O)Nc1cccc(-c2cn3ccccc3n2)c1	10	-6	2	11*	-1	1	-2
CC(=O)OCC1OC(n2ncc(=O)n(Cc3ccccc3)c2=O)C(OC(C)=O)C1OC(C)=O (stereo unspecified)	0	6	-2	-5	0	-5	/
Cc1ccc(C)c(S(=O)(=O)N2CCCOC2CNC(=O)C(=O)NCc2ccncc2)c1 (stereo unspecified)	2	-4	-9	1	-1	11	/
CCOC(=O)c1cnc2ccc(OC)cc2c1NCc1ccccc1	2	-6	-21	13*	0	-7	0
Cc1ccc(-c2noc(COc3ccccc3C)n2)cc1	-4	-10	-11	-2	1	-13	/
O=C(N/N=C/C1=Cc2ccccc2OC1)c1ccncc1	4	2	/	13*	/	/	-1
CCCCN1C(=O)CC(Sc2ccccc2C(=O)O)C1=O (stereo unspecified)	-4	-2	-10	-2	2	0	/
COc1cc2c(cc1OC)C(C)N(C(C)=O)CC2 (stereo unspecified)	-1	-13	-4	1	0	-7	/
C/C(=N\Nc1nc2ccc(Cl)cc2o1)c1ccccc1	-1	-10	/	0	/	/	/
CCC(O)(CC)C(=O)N=Nc1c(O)[nH]c2ccccc12	4	-7	3	11*	-1	-5	2
COc1cccc(/C=N/NC(=O)CN(C2=NS(=O)(=O)c3ccccc32)c2ccccc2)c1	-2	-6	-9	12*	0	10	0
Cc1ccc(/C=C/C(=O)c2ccc(O)cc2)cc1	-6	-6	/	17*	/	/	0

Assay outcomes as filed in PubChem BioAssay.
